Laboratory results: ChEMBL document CHEMBL4330056, “Synthesis and Cytotoxic and Antiviral Profiling of Pyrrolo- and Furo-Fused 7-Deazapurine Ribonucleosides” (J Med Chem, 2018)
Activity calls are given as the source filed them. No cut-off for these calls is given here.

Tests used:
Adenosine kinase [1] = biological target: T1, Adenosine kinase (Homo sapiens, UniProt P55263); assay: Drug metabolism in human HCT116 cells assessed as ADK-mediated compound phosphorylation level per 5x10^5 cells at 10 umol/L after 3 hrs by UPLC-MS/MS analysis; assay type: ADME, cell-based; conditions: 10 µM
In short: (§1)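 BJ (normal) and HCT116 (malignant) cells exposed to nucleoside at 1 or 10 μmol/L for 1 or 3 h. Intracellular nucleoside and its monophosphate quantified against synthetic monophosphate standards. Values given as pmol per 5 × 10^5 cells.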

Adenosine kinase [2] = biological target: T1, Adenosine kinase; assay: Drug metabolism in human BJ cells assessed as ADK-mediated compound phosphorylation level per 5x10^5 cells at 10 umol/L after 1 hr by UPLC-MS/MS analysis; assay type: ADME, cell-based; conditions: 10 µM; in short: as §1
Adenosine kinase [3] = biological target: T1, Adenosine kinase; assay: Drug metabolism in human HCT116 cells assessed as ADK-mediated compound phosphorylation level per 5x10^5 cells at 10 umol/L after 1 hr by UPLC-MS/MS analysis; assay type: ADME, cell-based; conditions: 10 µM; in short: as §1
Adenosine kinase [4] = biological target: T1, Adenosine kinase; assay: Drug metabolism in human BJ cells assessed as ADK-mediated compound phosphorylation level per 5x10^5 cells at 1 umol/L after 3 hrs by UPLC-MS/MS analysis; assay type: ADME, cell-based; conditions: 1 µM; in short: as §1
Adenosine kinase [5] = biological target: T1, Adenosine kinase; assay: Drug metabolism in human BJ cells assessed as ADK-mediated compound phosphorylation level per 5x10^5 cells at 1 umol/L after 1 hr by UPLC-MS/MS analysis; assay type: ADME, cell-based; conditions: 1 µM; in short: as §1
Adenosine kinase [6] = biological target: T1, Adenosine kinase; assay: Drug metabolism in human HCT116 cells assessed as ADK-mediated compound phosphorylation level per 5x10^5 cells at 1 umol/L after 3 hrs by UPLC-MS/MS analysis; assay type: ADME, cell-based; conditions: 1 µM; in short: as §1
Adenosine kinase [7] = biological target: T1, Adenosine kinase; assay: Drug metabolism in human BJ cells assessed as ADK-mediated compound phosphorylation level per 5x10^5 cells at 10 umol/L after 3 hrs by UPLC-MS/MS analysis; assay type: ADME, cell-based; conditions: 10 µM; in short: as §1
Adenosine kinase [8] = biological target: T1, Adenosine kinase; assay: Drug metabolism in human HCT116 cells assessed as ADK-mediated compound phosphorylation level per 5x10^5 cells at 1 umol/L after 1 hr by UPLC-MS/MS analysis; assay type: ADME, cell-based; conditions: 1 µM; in short: as §1
DNA = assay: Induction of DNA damage in human U2OS cells transfected with 53BP1-GFP fusion gene assessed as increase in number of foci per nucleus measured at 1 hr intervals for 11 hrs by fluorescence-based assay; assay type: functional, cell-based
In short: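 U2OS osteosarcoma reporter line stably expressing 53BP1-GFP treated up to 11 h, with etoposide as the double-strand-break reference. 53BP1 foci in nuclei imaged by confocal microscopy (40× objective).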

T1 sequence (P55263 whole entry): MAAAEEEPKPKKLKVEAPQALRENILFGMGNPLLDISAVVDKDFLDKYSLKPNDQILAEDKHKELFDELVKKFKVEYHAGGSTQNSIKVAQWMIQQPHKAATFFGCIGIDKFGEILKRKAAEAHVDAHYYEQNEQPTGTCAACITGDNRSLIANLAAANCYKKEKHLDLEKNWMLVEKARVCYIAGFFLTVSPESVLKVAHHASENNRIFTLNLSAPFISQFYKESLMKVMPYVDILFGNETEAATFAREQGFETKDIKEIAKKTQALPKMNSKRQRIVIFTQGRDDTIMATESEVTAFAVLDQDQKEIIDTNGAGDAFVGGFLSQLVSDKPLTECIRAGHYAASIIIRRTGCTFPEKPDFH

Row | Drug metabolism (Adenosine kinase [1]) [pmol] | Drug metabolism (Adenosine kinase [2]) [pmol] | Drug metabolism (Adenosine kinase [3]) [pmol] | Drug metabolism (Adenosine kinase [4]) [pmol] | Drug metabolism (Adenosine kinase [5]) [pmol] | Drug metabolism (Adenosine kinase [6]) [pmol] | Drug metabolism (Adenosine kinase [7]) [pmol] | Drug metabolism (Adenosine kinase [8]) [pmol] | Compound | Activity (DNA)
1 | 12533.33 | 4488.64 | 9531.67 | 241.05 | 223.51 | 1167.4 | 4920.41 | 511.81 | Cc1ncnc2c1c1occc1n2[C@@H]1O[C@H](COP(=O)([O-])O)[C@@H](O)[C@H]1O.[Na+] | 
2 |  |  |  |  |  |  |  |  | COc1cc([C@@H]2c3cc4c(cc3[C@@H](O[C@@H]3O[C@@H]5CO[C@@H](C)O[C@H]5[C@H](O)[C@H]3O)[C@H]3COC(=O)[C@H]23)OCO4)cc(OC)c1O | Active
3 | 12049.83 | 1531.57 | 8868.83 | 332.63 | 220.92 | 1079.19 | 5041.67 | 466.96 | Cc1ncnc2c1c1c(ccn1C)n2[C@@H]1O[C@H](COP(=O)([O-])O)[C@@H](O)[C@H]1O.[Na+] | 
